Assay results reported in ChEMBL document CHEMBL4825663 (J Med Chem, 2021).
Activity calls are given as the source filed them. No cut-off for these calls is given here.

Legend:
[1] = Cmax in human upto 360 mg, po administered as repeated dose for 5 consecutive days; assay type: ADME, organism-based; set-up: route oral, dose <=360; conditions: in vivo
[2] = molecular target: Cytochrome P450 3A4 (Homo sapiens, UniProt P08684); assay: Drug metabolism assessed as human CYP3A4-mediated metabolism; assay type: ADME; conditions: recombinant enzyme
[3] = molecular target: T1, Cytochrome P450 2B6 (Homo sapiens, UniProt P20813); assay: Drug metabolism assessed as human CYP2B6-mediated metabolism; assay type: ADME; conditions: recombinant enzyme
T1 sequence (P20813 whole entry): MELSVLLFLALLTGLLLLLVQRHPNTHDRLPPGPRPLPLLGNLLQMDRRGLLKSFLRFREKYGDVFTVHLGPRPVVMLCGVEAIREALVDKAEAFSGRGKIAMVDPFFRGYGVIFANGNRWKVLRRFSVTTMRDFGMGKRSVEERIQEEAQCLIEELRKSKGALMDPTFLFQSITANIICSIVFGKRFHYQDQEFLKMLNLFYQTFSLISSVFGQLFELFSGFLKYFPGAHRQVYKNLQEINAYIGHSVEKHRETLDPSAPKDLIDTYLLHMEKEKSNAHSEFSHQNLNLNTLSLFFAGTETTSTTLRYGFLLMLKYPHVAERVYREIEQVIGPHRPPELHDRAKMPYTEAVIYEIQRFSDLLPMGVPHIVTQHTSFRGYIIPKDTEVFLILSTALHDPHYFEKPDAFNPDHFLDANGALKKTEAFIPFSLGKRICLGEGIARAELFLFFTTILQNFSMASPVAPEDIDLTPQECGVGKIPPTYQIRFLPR

[4] = Toxicity in Beagle dog assessed as increase in total leukocyte and eosinophil counts at >= 100 mg/kg, po and measured after 13 weeks; assay type: organism-based, Canis lupus familiaris; conditions: in vivo, 2184 h
[5] = Tmax in Beagle dog at 10 mg/kg, po measured upto 48 hrs by LC-MS/MS analysis; conditions: in vivo
[6] = Tmax in Sprague-Dawley rat at 10 mg/kg, po measured upto 48 hrs by LC-MS/MS analysis; conditions: in vivo
[7] = molecular target: T2, Solute carrier organic anion transporter family member 1B1 (Homo sapiens, UniProt Q9Y6L6); assay: Inhibition of human OATP1B1 assessed as reduction in intracellular probe substrate accumulation upto 100 uM by microplate scintillation counter analysis relative to control; assay type: cell-based
T2 sequence (Q9Y6L6 whole entry): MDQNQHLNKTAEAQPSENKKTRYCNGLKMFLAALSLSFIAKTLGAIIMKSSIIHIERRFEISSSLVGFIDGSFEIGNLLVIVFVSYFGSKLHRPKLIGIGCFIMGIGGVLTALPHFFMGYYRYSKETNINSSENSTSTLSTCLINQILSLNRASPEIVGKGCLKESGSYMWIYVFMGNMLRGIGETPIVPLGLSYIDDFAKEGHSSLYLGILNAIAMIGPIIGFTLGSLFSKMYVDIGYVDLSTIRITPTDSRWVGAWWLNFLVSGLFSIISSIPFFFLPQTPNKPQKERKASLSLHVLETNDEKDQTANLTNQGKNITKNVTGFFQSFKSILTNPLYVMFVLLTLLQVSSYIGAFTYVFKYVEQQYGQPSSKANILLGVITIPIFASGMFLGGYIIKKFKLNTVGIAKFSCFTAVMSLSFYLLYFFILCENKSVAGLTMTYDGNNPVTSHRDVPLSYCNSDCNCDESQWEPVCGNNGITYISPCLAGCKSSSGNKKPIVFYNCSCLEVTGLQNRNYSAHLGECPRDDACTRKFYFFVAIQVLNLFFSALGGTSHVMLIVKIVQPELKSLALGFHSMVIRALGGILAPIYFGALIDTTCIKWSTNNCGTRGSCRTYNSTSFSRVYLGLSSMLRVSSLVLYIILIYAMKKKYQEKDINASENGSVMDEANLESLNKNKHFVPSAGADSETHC
Method in brief: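 Cellular uptake-inhibition assays used Chinese hamster ovary, HEK293 or MDCKII cells stably expressing the respective human SLC transporter, run alongside the corresponding control cells. Inhibitor was tested at concentrations up to 100 μM.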

[8] = Inhibition of P-gp in MDCK-MDR1 cells assessed as reduction in basal to apical transport of paclitaxel measured after 120 mins by LC-MS/MS analysis; assay type: cell-based; conditions: Canis lupus familiaris, MDCK-MDR1, 2 h
[9] = molecular target: ATP-binding cassette sub-family C member 2 (Homo sapiens, UniProt Q92887); assay: Inhibition of sulfasalazine-stimulated MRP2 ATPase activity (unknown origin) in presence of GSH
[10] = Drug distribution in Beagle dog brain; assay type: ADME, tissue-based, Canis lupus familiaris; conditions: in vivo
[11] = system: NCI-H460; assay: Antitumor activity against human NCI-H460 cells xenografted in athymic nude mouse assessed as median tumor growth delay at 40 mg/kg, po administered every other day for 4 doses in presence of 16 mg/kg encequidar and monitored for 48 days; assay type: functional; conditions: time 48 day
Method in brief: (§1)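 Female athymic NCr-nu mice carried subcutaneous NCI-H460 xenografts. […] Tumor weights and body weights were followed for 48 days after implantation. Read-out was median tumor growth delay.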

[12] = system: SK-OV-3; assay: Antitumor activity against human SK-OV-3 cells xenografted in athymic nude mouse assessed as tumor growth inhibition in presence of encequidar; assay type: functional
[13] = Drug distribution in BALB/c mouse intestine at 20 mg/kg, po measured upto 24 hrs in presence of 10 mg/kg encequidar by LC-MS/MS analysis; assay type: ADME, organism-based; conditions: in vivo
[14] = Tmax in Sprague-Dawley rat at 20 mg/kg, po measured upto 24 hrs by LC-MS/MS analysis; assay type: ADME, organism-based; conditions: in vivo
[15] = system: NCI-H460; assay: Antitumor activity against human NCI-H460 cells xenografted in athymic nude mouse assessed as median tumor growth delay at 50 mg/kg, po administered every other day for 4 doses in presence of 20 mg/kg encequidar and monitored for 48 days; assay type: functional; conditions: time 48 day
Method in brief: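 Female athymic NCr-nu mice bearing subcutaneous NCI-H460 human lung tumor xenografts. Paclitaxel (30, 40 or 50 mg/kg) and the P-gp inhibitor (12, 16 or 20 mg/kg; ratio 2.5:1) given together as one oral gavage solution every other day for four doses. IV paclitaxel (18 and 24 mg/kg) on the same schedule for comparison. Tumor weights and body weights followed for 48 days after implantation. Read-out: median tumor growth delay.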

[16] = Drug distribution in Sprague-Dawley rat liver at 20 mg/kg, po measured upto 168 hrs in presence of 10 mg/kg encequidar by LC-MS/MS analysis; assay type: ADME, organism-based; conditions: in vivo
[17] = system: NCI-H460; assay: Antitumor activity against human NCI-H460 cells xenografted in athymic nude mouse assessed as median tumor growth delay at 24 mg/kg, iv administered every other day for 4 doses and monitored for 48 days; assay type: functional; conditions: time 48 day; method in brief: as §1
[18] = Drug excretion in Sprague-Dawley rat bile at 20 mg/kg, po in presence of 10 mg/kg encequidar; assay type: ADME, organism-based; conditions: in vivo
[19] = Toxicity in athymic nude mouse xenografted with human MDA-MB-231 cells assessed as reduction in body weight at 20 mg/kg, po administered every other day for 4 doses in presence of 8 mg/kg encequidar and monitored for 70 to 82 days; assay type: organism-based; conditions: in vivo, time 70-82 day
Method in brief: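 Female athymic NCr-nu mice (n = 10/group) bearing subcutaneous MDA-MB-231 xenografts were treated from day 8. […] Individual body weights were monitored for 82 days after implantation.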

Chain of Cytochrome P450 3A4 (P08684 whole entry): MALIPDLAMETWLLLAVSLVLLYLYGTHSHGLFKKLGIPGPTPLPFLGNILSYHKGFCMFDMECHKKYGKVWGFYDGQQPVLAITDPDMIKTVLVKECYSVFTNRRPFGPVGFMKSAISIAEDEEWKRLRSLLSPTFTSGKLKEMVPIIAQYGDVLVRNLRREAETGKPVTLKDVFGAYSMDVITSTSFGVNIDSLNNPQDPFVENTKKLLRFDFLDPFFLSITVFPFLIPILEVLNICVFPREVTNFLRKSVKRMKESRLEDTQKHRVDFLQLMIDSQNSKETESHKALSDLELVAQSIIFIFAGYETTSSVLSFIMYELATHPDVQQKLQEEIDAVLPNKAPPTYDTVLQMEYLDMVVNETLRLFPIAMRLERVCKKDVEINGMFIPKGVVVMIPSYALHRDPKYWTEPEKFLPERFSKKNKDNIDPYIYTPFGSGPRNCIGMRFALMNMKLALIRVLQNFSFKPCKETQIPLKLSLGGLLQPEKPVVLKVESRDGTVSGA
Chain of ATP-binding cassette sub-family C member 2 (Q92887 whole entry): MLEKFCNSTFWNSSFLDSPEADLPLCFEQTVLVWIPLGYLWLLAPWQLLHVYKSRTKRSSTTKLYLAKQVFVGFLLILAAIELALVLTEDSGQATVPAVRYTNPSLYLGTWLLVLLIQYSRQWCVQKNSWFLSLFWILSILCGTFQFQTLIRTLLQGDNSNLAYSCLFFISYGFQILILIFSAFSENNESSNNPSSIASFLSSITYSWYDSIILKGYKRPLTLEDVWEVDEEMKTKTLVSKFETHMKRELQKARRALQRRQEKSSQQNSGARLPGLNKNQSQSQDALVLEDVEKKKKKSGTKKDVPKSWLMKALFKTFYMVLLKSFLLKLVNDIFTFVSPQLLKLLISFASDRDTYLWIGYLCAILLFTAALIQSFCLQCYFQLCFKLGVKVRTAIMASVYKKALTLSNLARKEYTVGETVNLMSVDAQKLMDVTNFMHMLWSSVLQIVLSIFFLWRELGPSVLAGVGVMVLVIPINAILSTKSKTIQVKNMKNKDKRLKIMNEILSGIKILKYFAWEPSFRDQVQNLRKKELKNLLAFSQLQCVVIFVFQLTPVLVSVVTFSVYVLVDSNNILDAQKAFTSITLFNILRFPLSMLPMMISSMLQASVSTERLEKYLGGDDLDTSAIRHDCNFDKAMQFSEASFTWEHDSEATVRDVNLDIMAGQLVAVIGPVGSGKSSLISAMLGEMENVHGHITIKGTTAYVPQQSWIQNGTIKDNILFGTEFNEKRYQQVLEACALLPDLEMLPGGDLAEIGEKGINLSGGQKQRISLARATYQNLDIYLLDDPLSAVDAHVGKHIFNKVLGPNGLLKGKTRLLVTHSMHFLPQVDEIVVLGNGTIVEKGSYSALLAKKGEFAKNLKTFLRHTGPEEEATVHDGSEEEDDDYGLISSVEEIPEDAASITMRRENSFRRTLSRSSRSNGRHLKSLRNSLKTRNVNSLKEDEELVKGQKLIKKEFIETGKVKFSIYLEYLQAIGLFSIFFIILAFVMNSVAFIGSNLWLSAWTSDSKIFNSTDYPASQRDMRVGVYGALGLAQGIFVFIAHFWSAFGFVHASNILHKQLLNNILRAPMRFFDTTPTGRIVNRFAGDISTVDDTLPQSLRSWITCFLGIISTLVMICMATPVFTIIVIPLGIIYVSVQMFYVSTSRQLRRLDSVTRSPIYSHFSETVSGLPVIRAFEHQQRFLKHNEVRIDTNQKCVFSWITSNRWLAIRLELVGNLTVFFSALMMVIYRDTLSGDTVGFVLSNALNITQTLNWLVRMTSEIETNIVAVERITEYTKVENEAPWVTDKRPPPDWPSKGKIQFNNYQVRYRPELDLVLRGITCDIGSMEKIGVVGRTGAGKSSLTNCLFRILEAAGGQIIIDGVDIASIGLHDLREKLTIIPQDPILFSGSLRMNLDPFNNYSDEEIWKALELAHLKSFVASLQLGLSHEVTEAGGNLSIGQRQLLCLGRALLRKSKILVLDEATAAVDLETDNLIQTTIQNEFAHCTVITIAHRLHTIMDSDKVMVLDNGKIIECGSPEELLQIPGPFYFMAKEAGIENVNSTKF

COc1cc2c(cc1OC)CN(CCc1ccc(-n3nnc(-c4cc(OC)c(OC)cc4NC(=O)c4cc(=O)c5ccccc5o4)n3)cc1)CC2
Cmax [1]: 22.5 ng/mL | Drug metabolism [2]: Metabolite_Detected | Drug metabolism [3]: Metabolite_Notdetected | Activity [4]: Toxic | Tmax [5]: 13.3 h | Tmax [6]: 8 h | inhibition (INH) [7]: < 50% | IC50 [8]: 35 nM | IC50 [9]: > 100000 nM | Drug uptake [10]: Not Active

CC(=O)O[C@H]1C(=O)[C@@]2(C)[C@H]([C@H](OC(=O)c3ccccc3)[C@]3(O)C[C@H](OC(=O)[C@H](O)[C@@H](NC(=O)c4ccccc4)c4ccccc4)C(C)=C1C3(C)C)[C@]1(OC(C)=O)CO[C@@H]1C[C@@H]2O [PACLITAXEL]
Time [11]: 8.7 days | Activity [12]: Active | Drug uptake [13]: Active | Tmax [14]: 0.9 h | Time [15]: 12.7 days | Drug uptake [16]: Active | Time [17]: 16.3 days | Drug excretion [18]: Metabolite_Detected | Activity [19]: Non-Toxic
